Measurements from article PMC7826402 (Proceedings of the National Academy of Sciences of the …, 2021).

Tests used:
[1] = system: CXCR4-mediated HIV-1 infection; experiment: CXCR4-tropic HIV-1 NL4-3 infection of GHOST-CXCR4 cells; type: cell-based, HIV-1 in human osteosarcoma (GHOST) cells; conditions: GHOST-CXCR4, HIV-1 NL4-3; three experiments
CXCR4 [2] = conditions: cited from earlier work
[3] = system: GPR15-mediated SIVmac239 infection; experiment: Inhibition of GPR15-mediated SIVmac239 infection of GHOST-GPR15 cells; type: cell-based, SIVmac239 in human osteosarcoma (GHOST) cells
Procedure, shortened: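 GHOST-GPR15 cells were seeded, cultured overnight and treated with test peptide for 2 h at 37 °C. They were then infected with SIVmac239 carrying Firefly luciferase in place of nef. Three days post-infection, cells were lysed and luciferase activity (RLU) was measured. Runs were at least in triplicate (mean ± SEM), and IC₅₀ was derived from increasing peptide concentrations.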

GPR15 [4] = experiment: GPR15 cell surface down-modulation in GHOST-GPR15 and CEM-M7 cells; type: cell-based, human
GPR15 [5] = experiment: Calcium release in GPR15-expressing CHO cells; type: cell-based; conditions: CHO cells with human GPR15 and Gα16; aequorin; quadruplicate
GPR15 [6] = experiment: GPR15 surface expression on PBMCs; type: cell-based, human; conditions: 10 µM, 1 h at 37°C; FACS; n = 3 donors
CXCR4 [7] = experiment: CXCR4 surface expression on PBMCs; type: cell-based, human; conditions: 10 µM, 1 h at 37°C; FACS; n = 3 donors
CCR5 = conditions: cited from earlier work

## c1cc(CN2CCCNCCNCCCNCC2)ccc1CN1CCCNCCNCCCNCC1 [AMD3100, reference compound]
[1]
  inhibition of CXCR4-mediated HIV-1 infection: in contrast to the small molecule inhibitor AMD3100, neither CysC95-146 nor GPR15L inhibited
CXCR4 [2]
  antagonism of chemokine signaling via CXCR4: antagonize chemokine signaling via these GPCRs

## CXCL-12/SDF-1: chemokine ligand of CXCR4
CXCR4 [2]
  inhibition of CXCR4-mediated HIV-1 infection by chemokine ligand: inhibit CCR5- or CXCR4-mediated HIV-1 infection, respectively

## GPR15L: agonistic chemokine ligand of GPR15 (KRRPAKAWSGRRTRLCCHRVPSPNSTNLKGHHVRLCKPCKLEPEPRLWVVPGALPQV; UniProt Q6UWK7 25-81, looked up)
[3]; GHOST-GPR15 treated with CysC95-146 in presence or absence of GPR15L, SIVmac239 luciferase reporter
  effect of GPR15L on antiviral activity of CysC95-146: did not enhance the antiviral activity of CysC95-146
[3]; overall statement (Discussion)
  inhibitory effect on HIV and SIV entry: little if any inhibitory effect on HIV and SIV entry
GPR15 [4]; GHOST-GPR15 and CEM-M7 cells, 30 min at 37°C or 4°C, flow cytometry
  GPR15 cell surface expression: induced down-regulation of GPR15 from the surface of GHOST-GPR15 and CEM-M7 cells
GPR15 [4]; cells kept on ice (4°C)
  GPR15 receptor internalization on ice: strongly reduced
GPR15 [5]
  calcium release (GPR15 signaling): GPR15 signaling was confirmed
GPR15 [6]
  reduction of GPR15 cell surface expression on PBMCs: ~40%
CXCR4 [7]
  CXCR4 surface expression on PBMCs: induced significant down-modulation of CXCR4
[1]
  inhibition of CXCR4-mediated HIV-1 infection: neither CysC95-146 nor GPR15L inhibited CXCR4-mediated HIV-1 infection

## Maraviroc [reference compound]
CCR5
  antagonism of chemokine signaling via CCR5: antagonize chemokine signaling via these GPCRs

B1: cystatin C: small (13 kDa) basic protein; human Cystatin C protein (purified, from human urine) (protein, UniProt P01034 27-146, looked up)
Cystatin-C: SSPGKPPRLVGGPMDASVEEEGVRRALDFAVGEYNKASNDMYHSRALQVVRARKQIVAGVNYFLDVELGRTTCTKTQPNLDNCPFHDQPHLKRKAFCSFQIYAVPWQGTMTLSKSTCQDA
[3]; GHOST-GPR15 cells, SIVmac239 F-Luc, peptide preincubation 1 – 2 h 37 °C, 3 dpi
  inhibition of GPR15-mediated SIVmac239 infection (in words): little inhibitory effect

B2: CCL5/RANTES: chemokine ligand of CCR5 (protein, UniProt P13501 24-91, looked up)
C-C motif chemokine 5: SPYSSDTTPCCFAYIARPLPRAHIKEYFYTSGKCSNPAVVFVTRKNRQVCANPEKKWVREYINSLEMS
CCR5
  inhibition of CCR5-mediated HIV-1 infection by chemokine ligand: inhibit CCR5- or CXCR4-mediated HIV-1 infection, respectively
